Source: ChEMBL document CHEMBL1150355, “Design and evaluation of a novel series of 2,3-oxidosqualene cyclase inhibitors with low systemic exposure, relationship between pharmacokinetic properties and ocular toxicity” (Bioorg Med Chem, 2008)
Active and inactive are the calls of the source. No cut-off for these calls is given here.

Tests used:
Lanosterol synthase = target: T1, Lanosterol synthase (Homo sapiens, UniProt P48449); experiment: Inhibition of 2,3-oxidosqualene-lanosterol cyclase
T1 sequence (P48449 whole entry): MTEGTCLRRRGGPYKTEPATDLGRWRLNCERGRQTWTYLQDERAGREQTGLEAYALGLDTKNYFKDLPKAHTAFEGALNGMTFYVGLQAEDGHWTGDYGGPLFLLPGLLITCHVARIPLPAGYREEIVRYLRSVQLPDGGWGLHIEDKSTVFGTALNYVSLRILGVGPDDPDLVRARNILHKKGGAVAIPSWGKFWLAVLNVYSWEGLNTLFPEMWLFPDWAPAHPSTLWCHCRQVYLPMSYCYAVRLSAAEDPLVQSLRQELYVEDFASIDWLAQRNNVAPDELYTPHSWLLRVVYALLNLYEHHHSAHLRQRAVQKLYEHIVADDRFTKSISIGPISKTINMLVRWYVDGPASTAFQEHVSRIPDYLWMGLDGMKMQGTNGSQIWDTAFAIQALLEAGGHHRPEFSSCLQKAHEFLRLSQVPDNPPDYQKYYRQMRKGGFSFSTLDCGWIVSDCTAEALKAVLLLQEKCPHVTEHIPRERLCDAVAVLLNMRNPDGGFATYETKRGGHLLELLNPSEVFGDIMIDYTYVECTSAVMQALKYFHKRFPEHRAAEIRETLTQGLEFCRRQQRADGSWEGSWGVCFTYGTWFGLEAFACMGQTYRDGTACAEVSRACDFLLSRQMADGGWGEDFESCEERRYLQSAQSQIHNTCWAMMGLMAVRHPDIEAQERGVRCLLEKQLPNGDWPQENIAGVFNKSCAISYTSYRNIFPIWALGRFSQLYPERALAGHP
Procedure, shortened: (§1)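 HepG2 cells were incubated 24 h with compound in BME with 10% fetal calf serum, then labelled with [14C]mevalonate (7.4 kBq). Lipids were extracted with heptane/isopropanol and separated by TLC. [14C]cholesterol, MES and DES were identified against standards and quantified by phosphorimaging, scoring cholesterol synthesis inhibition together with MES/DES formation.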

[1] = Metabolic stability in rat liver microsomes assessed as intrinsic clearance […]; assay type: ADME, Microsome
Rattus norvegicus [2] = experiment: Inhibition of neosynthetized cholesterol synthesis in OFA rat liver at 2 mg/kg, po after 3 hrs; assay type: functional
Procedure, shortened: (§2)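 Male OFA rats dosed orally at 2 mg/kg. Sterol synthesis was labelled by ip [14C]mevalonate (370 kBq) for the final hour, giving 3 h or 8 h total exposure. Lens and liver lipids were extracted with isopropanol, separated by TLC, and cholesterol and MES radioactivity quantified by phosphorimaging. Cholesterol inhibition is relative to vehicle-treated rats, and MES as % of BIBB 515-treated rats (100%).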

Rattus norvegicus [3] = experiment: Induction of neosynthetized 2,3 mono-epoxysqualene synthesis in OFA rat liver at 2 mg/kg, po after 3 hrs relative to BIBB 515; assay type: functional; procedure, shortened: as §2
Rattus norvegicus [4] = experiment: Inhibition of neosynthetized cholesterol synthesis in OFA rat lens at 2 mg/kg, po after 3 hrs; assay type: functional; conditions: Lens of camera-type eye; procedure, shortened: as §2
Rattus norvegicus [5] = experiment: Induction of neosynthetized 2,3 mono-epoxysqualene synthesis in OFA rat lens at 2 mg/kg, po after 3 hrs relative to BIBB 515; assay type: functional, Lens of camera-type eye; procedure, shortened: as §2
Rattus norvegicus [6] = experiment: Inhibition of neosynthetized cholesterol synthesis in OFA rat liver at 2 mg/kg, po after 8 hrs; assay type: functional; procedure, shortened: as §2
Rattus norvegicus [7] = experiment: Induction of neosynthetized 2,3 mono-epoxysqualene synthesis in OFA rat liver at 2 mg/kg, po after 8 hrs relative to BIBB 515; assay type: functional; procedure, shortened: as §2
Rattus norvegicus [8] = experiment: Inhibition of neosynthetized cholesterol synthesis in OFA rat lens at 2 mg/kg, po after 8 hrs; assay type: functional; conditions: Lens of camera-type eye; procedure, shortened: as §2
Rattus norvegicus [9] = experiment: Induction of neosynthetized 2,3 mono-epoxysqualene synthesis in OFA rat lens at 2 mg/kg, po after 8 hrs relative to BIBB 515; assay type: functional, Lens of camera-type eye; procedure, shortened: as §2
[10] = AUC (0 to 6 hrs) in OFA rat at 1 mg/kg, iv; assay type: ADME, organism-based; set-up: time < 6 hr, dose 1 mg/kg, route intravenous; conditions: plasma
Procedure, shortened: (§3)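 OFA rats (n = 10) dosed 1 mg/kg by iv bolus via penis vein in 10% DMA/90% PEG200. Plasma and tissue homogenates in borate buffer 0.1 M pH 11.5 were extracted with ethyl ether and analysed by LC. Plasma AUC was computed over 0–6 h.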

[11] = Biodistribution in OFA rat liver at 1 mg/kg, iv after 2 hrs; assay type: ADME, organism-based; set-up: dose 1 mg/kg, route intravenous; conditions: read-out: Drug uptake; procedure, shortened: as §3
[12] = Biodistribution in OFA rat liver at 1 mg/kg, iv after 6 hrs; assay type: ADME, organism-based; set-up: dose 1 mg/kg, route intravenous; conditions: read-out: Drug uptake; procedure, shortened: as §3
[13] = Biodistribution in OFA rat eyes at 1 mg/kg, iv after 2 hrs; assay type: ADME, organism-based; set-up: dose 1 mg/kg, route intravenous; conditions: eye, read-out: Drug uptake; procedure, shortened: as §3
[14] = Biodistribution in OFA rat eyes at 1 mg/kg, iv after 6 hrs; assay type: ADME, organism-based; set-up: dose 1 mg/kg, route intravenous; conditions: eye, read-out: Drug uptake; procedure, shortened: as §3
[15] = target: T2, Lanosterol synthase (Homo sapiens) (UniProt P48449); experiment: Inhibition of 2,3-oxidosqualene-lanosterol cyclase at 200 nM; procedure, shortened: as §1
T2 sequence (whole entry): T1 sequence (P48449 whole entry)

Rattus norvegicus [16] = experiment: Ocular toxicity in Sprague-Dawley rat assessed as opacification of anterior lens at 30 mg/kg, po administered once daily for 21 days; assay type: organism-based, Lens of camera-type eye; set-up: dose 30 mg/kg, route oral; conditions: in vivo, 504 h
Procedure, shortened: (§4)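 Sprague–Dawley rats (male and female, n = 3) were dosed orally once daily for 21 days. Anterior lens opacification was scored from 0 to 6 (4 marked, 5 very marked, 6 severe), with histological examination of the eye.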

Rattus norvegicus [17] = experiment: Ocular toxicity in Sprague-Dawley rat assessed as opacification of anterior lens at 2 mg/kg, po administered once daily for 21 days; assay type: organism-based, Lens of camera-type eye; set-up: dose 2 mg/kg, route oral; conditions: in vivo, 504 h; procedure, shortened: as §4
Rattus norvegicus [18] = experiment: Inhibition of 2,3-oxidosqualene-lanosterol cyclase in male Sprague-Dawley rat assessed as 2,3 mono-epoxysqualene appearance in liver at 2 mg/kg, po administered once daily for 21 days; assay type: functional, organism-based; set-up: dose 2 mg/kg
Procedure, shortened: (§5)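 Sprague–Dawley rats (3 per sex) were dosed orally once daily for 21 days. On day 21, 3 h after the last dose, rats were sacrificed and hepatic lipids extracted and separated by TLC. MES was visualised with 5% phosphomolybdic acid in isopropanol, and MES mass quantified by densitometry.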

Rattus norvegicus [19] = experiment: Inhibition of 2,3-oxidosqualene-lanosterol cyclase in female Sprague-Dawley rat assessed as 2,3 mono-epoxysqualene appearance in liver at 2 mg/kg, po administered once daily for 21 days; assay type: functional, organism-based; set-up: dose 2 mg/kg; procedure, shortened: as §5
Rattus norvegicus [20] = experiment: Inhibition of 2,3-oxidosqualene-lanosterol cyclase in male Sprague-Dawley rat assessed as 2,3 mono-epoxysqualene appearance in liver at 10 mg/kg, po administered once daily for 21 days; assay type: functional, organism-based; set-up: dose 10 mg/kg; procedure, shortened: as §5
Rattus norvegicus [21] = experiment: Inhibition of 2,3-oxidosqualene-lanosterol cyclase in female Sprague-Dawley rat assessed as 2,3 mono-epoxysqualene appearance in liver at 10 mg/kg, po administered once daily for 21 days; assay type: functional, organism-based; set-up: dose 10 mg/kg; procedure, shortened: as §5
Rattus norvegicus [22] = experiment: Inhibition of 2,3-oxidosqualene-lanosterol cyclase in male Sprague-Dawley rat assessed as 2,3 mono-epoxysqualene appearance in liver at 30 mg/kg, po administered once daily for 21 days; assay type: functional, organism-based; set-up: dose 30 mg/kg; procedure, shortened: as §5
Rattus norvegicus [23] = experiment: Inhibition of 2,3-oxidosqualene-lanosterol cyclase in female Sprague-Dawley rat assessed as 2,3 mono-epoxysqualene appearance in liver at 30 mg/kg, po administered once daily for 21 days; assay type: functional, organism-based; set-up: dose 30 mg/kg; procedure, shortened: as §5

Structure (SMILES)	IC50 (Lanosterol synthase) [nM]	CLint scaled [1] [mL/min/g]	AUC(0-t) at 6 h [10] [ng·h/mL]	concentration at 2 h [11] [ng/g]	concentration at 6 h [12] [ng/g]	concentration at 2 h [13] [ng/g]	concentration at 6 h [14] [ng/g]	inhibition in vivo at 2 mg/kg (Rattus norvegicus [2]) [%]	Activity (Rattus norvegicus [3]) [%]	inhibition in vivo at 2 mg/kg (Rattus norvegicus [4]) [%]	Activity (Rattus norvegicus [5]) [%]	inhibition in vivo at 2 mg/kg (Rattus norvegicus [6]) [%]	Activity (Rattus norvegicus [7]) [%]	inhibition in vivo at 2 mg/kg (Rattus norvegicus [8]) [%]	Activity (Rattus norvegicus [9]) [%]	further results
CN(C)Cc1ccc(CN2CCN(C(=O)c3ccc(OC(F)(F)F)cc3)CC2)cc1	20	3.6	362	2420	1320	260	194	83	100	64	175	69	241	66	51	
Cn1cc(-c2ccc(CN3CCN(C(=O)c4ccc(Cl)cc4)CC3)cc2)cn1																Activity [15]: inactive
O=S(=O)(c1ccc(Cl)cc1)N1CCN(Cc2cccc(-c3ccncc3)c2)CC1	500															
O=C(c1ccc(Cl)cc1)N1CCC(=Cc2ccc(C3=NCCO3)cc2)CC1		2.3	1030	301	169	< 10	< 10	85	100	79	100	40	100	61	100	
O=S(=O)(c1ccc(Cl)cc1)N1CCN(Cc2ccc(-c3ccncc3)cc2)CC1	13	1.3						66	45							
CN(C)Cc1ccc(CN2CCN(S(=O)(=O)c3ccc(Cl)cc3)CC2)cc1	32	2.5						74	55							
O=C(N1CCN(Cc2ccc(-n3ccnc3)cc2)CC1)C(F)(F)F																Activity [15]: inactive
N#Cc1ccc(S(=O)(=O)NCCc2ccc(C(O)c3cccnc3)cc2)cc1 (racemic)																EC50 (Lanosterol synthase): 100 nM

Continued, in another order:

IC50 (Lanosterol synthase) [nM]	CLint scaled [1] [mL/min/g]	AUC(0-t) at 6 h [10] [ng·h/mL]	concentration at 2 h [11] [ng/g]	concentration at 6 h [12] [ng/g]	concentration at 2 h [13] [ng/g]	concentration at 6 h [14] [ng/g]	Structure (SMILES)	inhibition in vivo at 2 mg/kg (Rattus norvegicus [2]) [%]	Activity (Rattus norvegicus [3]) [%]	inhibition in vivo at 2 mg/kg (Rattus norvegicus [4]) [%]	Activity (Rattus norvegicus [5]) [%]	inhibition in vivo at 2 mg/kg (Rattus norvegicus [6]) [%]	Activity (Rattus norvegicus [7]) [%]	inhibition in vivo at 2 mg/kg (Rattus norvegicus [8]) [%]	Activity (Rattus norvegicus [9]) [%]	further results
40							CN(C)Cc1ccc(CN2CCN(C(=O)c3ccc(Cl)cc3)CC2)cc1									
32	0.2	534	2010	660	65	< 10	O=C(c1ccc(Cl)cc1)N1CCN(Cc2ccc(-n3ccnc3)cc2)CC1	85	156	76	104	20	85	0	51	Activity (Rattus norvegicus [16]): Toxic; Activity (Rattus norvegicus [17]): Non-toxic; Activity (Rattus norvegicus [18]): Non-toxic; Activity (Rattus norvegicus [19]): Toxic; Activity (Rattus norvegicus [20]): Toxic; Activity (Rattus norvegicus [21]): Toxic; Activity (Rattus norvegicus [22]): Toxic; Activity (Rattus norvegicus [23]): Toxic
